Consider 36 molecules from ChEMBL document CHEMBL4014345, “Development of Selective Clk1 and -4 Inhibitors for Cellular Depletion of Cancer-Relevant Proteins” (J Med Chem, 2017).

For orientation: inhibition means the drop in the measured response relative to a control, in per cent. By IC50 is commonly meant the midpoint of a concentration-inhibition curve. The GI50 is the concentration that inhibits growth by half. The term LC50 denotes the concentration that kills 50% of the test population. Low values mean a more lethal substance, high ones a less lethal substance.

The target in series [1] is T1, Dual specificity protein kinase CLK1 (Homo sapiens, UniProt P49759). The series can be described thus: Inhibition of recombinant human GST-tagged Clk1 expressed in Escherichia coli at 100 nM using RS repeat substrate peptide after 15 mins in presence of [gamma-32]-ATP.
Target sequence in this assay (P49759 whole entry, looked up): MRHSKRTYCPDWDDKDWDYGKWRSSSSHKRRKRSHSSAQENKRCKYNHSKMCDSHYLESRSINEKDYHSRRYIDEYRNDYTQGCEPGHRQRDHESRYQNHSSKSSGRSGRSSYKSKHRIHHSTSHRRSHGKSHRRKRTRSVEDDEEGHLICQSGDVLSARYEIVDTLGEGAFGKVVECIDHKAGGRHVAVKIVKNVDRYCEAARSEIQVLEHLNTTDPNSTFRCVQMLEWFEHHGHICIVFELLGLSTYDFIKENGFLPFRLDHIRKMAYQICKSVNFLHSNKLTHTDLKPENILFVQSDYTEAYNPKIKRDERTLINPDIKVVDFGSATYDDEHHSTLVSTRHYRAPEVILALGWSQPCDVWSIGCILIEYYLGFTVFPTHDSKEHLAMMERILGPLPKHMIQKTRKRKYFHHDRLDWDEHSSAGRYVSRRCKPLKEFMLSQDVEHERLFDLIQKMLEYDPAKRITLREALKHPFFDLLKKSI
In series [2] the target is T2, Dual specificity tyrosine-phosphorylation-regulated kinase 1A (Homo sapiens, UniProt Q13627). The series can be described thus: Inhibition of N-terminal His6-tagged recombinant human Dyrk1A expressed in Escherichia coli BL21 (DE3) using KKISGRLSPIMTEQ-NH2 as substrate after 15 mins in presence of [gamma-32]-ATP.
Series [3] deals with T1, Dual specificity protein kinase CLK1. The series can be described thus: Inhibition of recombinant human GST-tagged Clk1 expressed in Escherichia coli using RS repeat substrate peptide after 15 mins in presence of [gamma-32]-ATP.
Target sequence in this assay (P49759 whole entry): as the sequence (P49759 whole entry, looked up) above
In series [4] the target is T2, Dual specificity tyrosine-phosphorylation-regulated kinase 1A. The series can be described thus: Inhibition of N-terminal His6-tagged recombinant human Dyrk1A expressed in Escherichia coli BL21 (DE3) using KKISGRLSPIMTEQ-NH2 as substrate at 1 uM after 15 mins in presence of [gamma-32]-ATP. The conditions noted are these: 0.25 h.
Series [5] has as its target Dual specificity tyrosine-phosphorylation-regulated kinase 1B (Homo sapiens, UniProt Q9Y463). As to the kind of experiment: Inhibition of full length recombinant GST-tagged human DYRK1B expressed in baculovirus using KKISGRLSPIMTEQ-NH2 as substrate at 1 uM after 15 mins.
The target in series [6] is Serine/threonine-protein kinase haspin (Homo sapiens) (UniProt Q8TF76). The series can be described thus: Inhibition of MBP-Haspin (unknown origin) at 1 uM after 10 mins by TR-FRET assay. In short, it runs like this:
(§1)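 Tested in a commercial kinase profiling panel at an ATP concentration of 100 μM. Data are the mean of duplicates that differed by less than 7%.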
(Time-resolved FRET reads energy transfer from a long-lived donor to a nearby acceptor.)

Series [7] concerns the target T1, Dual specificity protein kinase CLK1. The series can be described thus: Inhibition of recombinant human GST-tagged Clk1 expressed in Escherichia coli at 1 uM using RS repeat substrate peptide after 15 mins in presence of [gamma-32]-ATP.
Target sequence in this assay (P49759 whole entry, looked up): as above
The target in series [8] is Dual specificity protein kinase CLK2 (Mus musculus) (UniProt O35491). The series can be described thus: Inhibition of recombinant GST-tagged mouse CLK2 using GRSRSRSRSRSR as substrate at 1 uM after 30 mins in presence of [gamma-32P]-ATP by scintillation counting method.
Chain of Dual specificity protein kinase CLK2 (Mus musculus) (O35491 whole entry, looked up): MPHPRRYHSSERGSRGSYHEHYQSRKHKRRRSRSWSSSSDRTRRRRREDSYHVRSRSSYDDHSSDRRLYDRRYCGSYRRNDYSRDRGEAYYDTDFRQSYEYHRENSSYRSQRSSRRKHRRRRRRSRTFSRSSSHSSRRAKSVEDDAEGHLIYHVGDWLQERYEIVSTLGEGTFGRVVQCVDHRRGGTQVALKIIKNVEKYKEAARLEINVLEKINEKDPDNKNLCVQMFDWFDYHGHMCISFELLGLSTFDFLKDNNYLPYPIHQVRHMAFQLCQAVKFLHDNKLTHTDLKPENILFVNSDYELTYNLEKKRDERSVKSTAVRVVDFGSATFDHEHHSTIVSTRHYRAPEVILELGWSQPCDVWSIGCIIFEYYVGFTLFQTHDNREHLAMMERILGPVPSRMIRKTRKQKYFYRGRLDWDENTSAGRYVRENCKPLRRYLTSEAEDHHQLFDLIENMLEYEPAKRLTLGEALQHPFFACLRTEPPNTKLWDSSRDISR
For series [9], the target named is Dual specificity protein kinase CLK3 (Mus musculus) (UniProt O35492). As to the kind of experiment: Inhibition of recombinant GST-tagged mouse CLK3 using GRSRSRSRSRSR as substrate at 1 uM after 30 mins in presence of [gamma-32P]-ATP by scintillation counting method.
The target in series [10] is Dual specificity protein kinase CLK4 (Mus musculus) (UniProt O35493). As to the kind of experiment: Inhibition of recombinant GST-tagged mouse CLK4 using GRSRSRSRSRSR as substrate at 1 uM after 30 mins in presence of [gamma-32P]-ATP by scintillation counting method.
Chain of Dual specificity protein kinase CLK4 (Mus musculus) (O35493 whole entry, looked up): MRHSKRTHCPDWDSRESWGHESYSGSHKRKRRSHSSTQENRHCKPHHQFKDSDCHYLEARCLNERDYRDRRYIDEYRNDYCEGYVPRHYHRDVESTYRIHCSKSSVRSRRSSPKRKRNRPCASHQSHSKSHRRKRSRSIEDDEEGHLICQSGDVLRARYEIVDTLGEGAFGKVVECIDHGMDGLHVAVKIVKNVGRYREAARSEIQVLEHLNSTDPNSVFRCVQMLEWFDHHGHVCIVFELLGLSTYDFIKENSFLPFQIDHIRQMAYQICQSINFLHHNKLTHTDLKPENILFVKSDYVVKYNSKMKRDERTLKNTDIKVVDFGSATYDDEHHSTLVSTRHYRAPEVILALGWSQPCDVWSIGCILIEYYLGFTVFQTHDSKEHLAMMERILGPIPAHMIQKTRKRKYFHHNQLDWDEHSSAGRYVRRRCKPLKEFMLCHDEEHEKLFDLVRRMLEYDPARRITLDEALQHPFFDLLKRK
Series [11] deals with SRSF protein kinase 2 (Homo sapiens) (UniProt P78362). The series can be described thus: Inhibition of SRPK2 (unknown origin) at 1 uM. Put shortly:
as §1

Series [12] has as its target Serine/threonine-protein kinase 17A (Homo sapiens) (UniProt Q9UEE5). As to the kind of experiment: Inhibition of STK17A (unknown origin) at 1 uM after 15 mins. Put shortly:
as §1

Series [13] concerns the target SRSF protein kinase 1 (Homo sapiens) (UniProt Q96SB4). As to the kind of experiment: Inhibition of SRPK1 (unknown origin) at 1 uM. Put shortly: as §1
In series [14] the target is Myosin light chain kinase 2, skeletal/cardiac muscle (Homo sapiens) (UniProt Q9H1R3). As to the kind of experiment: Inhibition of MLCK2 (unknown origin) at 1 uM after 15 mins. In short, it runs like this: as §1
Series [15] concerns the target Dual specificity tyrosine-phosphorylation-regulated kinase 4 (Homo sapiens) (UniProt Q9NR20). The series can be described thus: Inhibition of DYRK4 (unknown origin) using KKISGRLSPIMTEQ-NH2 as substrate at 1 uM after 15 mins in presence of [gamma-32P]-ATP.
Series [16] addresses Dual specificity tyrosine-phosphorylation-regulated kinase 3 (Homo sapiens) (UniProt O43781). As to the kind of experiment: Inhibition of DYRK3 (unknown origin) using KKISGRLSPIMTEQ-NH2 as substrate at 1 uM after 15 mins in presence of [gamma-32P]-ATP.
In the next series the test system is T-24. As to the kind of experiment: Cytotoxicity against human T24 cells assessed as growth inhibition after 5 days by MTT assay. The format is functional. The conditions noted are these: T-24, 120 h. In short, it runs like this: (§2)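 They were seeded at 5000 cells per well onto compound or DMSO (0.2% final). Plates were kept 5 days at 37 °C in 5% CO2 with no medium change, then read by MTT.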
(Formazan colour is commonly taken as a measure of viable cells.)

For the next series, the system named is MDA-MB-231. The series can be described thus: Cytotoxicity against human MDA-MB-231 cells assessed as growth inhibition after 5 days by MTT assay. The conditions noted are these: MDA-MB-231, 120 h. The format is functional. In short, it runs like this:
as §2

The subject of the next series is HepG2. As to the kind of experiment: Cytotoxicity against human HepG2 cells assessed as growth inhibition after 5 days by MTT assay. The conditions noted are these: HepG2, 120 h. In kind it is functional. Put shortly:
as §2

The subject of another series is T47D. The series can be described thus: Cytotoxicity against human T47D cells assessed as growth inhibition after 5 days by MTT assay. The format is functional. The conditions noted are these: 120 h. Put shortly:
as §2

The next series deals with THP-1. The series can be described thus: Cytotoxicity against human THP1 cells assessed as growth inhibition after 5 days by MTT assay. In kind it is functional. The conditions noted are these: THP-1, 120 h. In short, it runs like this:
as §2

Series [17] in a line: Cytotoxicity against HEK293 cells assessed as growth inhibition. In kind it is cell-based. The conditions noted are these: human. Put shortly: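 Cytotoxicity was tested in proliferating HEK293 cells with GI50 as the read-out. Data are the mean of at least two independent experiments.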
Another series concerns PBL. As to the kind of experiment: Cytotoxicity against human PBL after 2 days by MTT assay. The conditions noted are these: 48 h. The format is cell-based. In short, it runs like this: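 Cells plated at 30 000 per well with test compounds or DMSO control for 2 days, then MTT read-out. LC50 reported as the mean of at least two independent experiments.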

SMILES strings stand for the structures. Activity calls are given as the source filed them. The rule behind the calls is not given here.

Chain of Dual specificity tyrosine-phosphorylation-regulated kinase 3 (Homo sapiens) (O43781 whole entry): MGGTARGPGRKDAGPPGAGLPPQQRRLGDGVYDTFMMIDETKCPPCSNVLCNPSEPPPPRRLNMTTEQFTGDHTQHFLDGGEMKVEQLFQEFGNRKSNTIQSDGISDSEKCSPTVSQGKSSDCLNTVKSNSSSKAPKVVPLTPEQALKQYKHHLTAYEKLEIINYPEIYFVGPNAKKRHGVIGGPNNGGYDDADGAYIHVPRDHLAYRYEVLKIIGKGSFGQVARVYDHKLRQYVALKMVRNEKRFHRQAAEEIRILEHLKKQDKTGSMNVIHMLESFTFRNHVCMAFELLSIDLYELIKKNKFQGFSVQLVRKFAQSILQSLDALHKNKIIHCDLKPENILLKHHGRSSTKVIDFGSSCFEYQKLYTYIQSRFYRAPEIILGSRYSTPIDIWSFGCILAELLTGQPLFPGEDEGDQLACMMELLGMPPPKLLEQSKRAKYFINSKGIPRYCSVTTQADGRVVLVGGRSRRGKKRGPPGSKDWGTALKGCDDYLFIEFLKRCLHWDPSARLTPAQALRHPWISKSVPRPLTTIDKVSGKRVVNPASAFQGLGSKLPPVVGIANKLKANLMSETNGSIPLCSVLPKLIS
Chain of SRSF protein kinase 2 (Homo sapiens) (P78362 whole entry, looked up): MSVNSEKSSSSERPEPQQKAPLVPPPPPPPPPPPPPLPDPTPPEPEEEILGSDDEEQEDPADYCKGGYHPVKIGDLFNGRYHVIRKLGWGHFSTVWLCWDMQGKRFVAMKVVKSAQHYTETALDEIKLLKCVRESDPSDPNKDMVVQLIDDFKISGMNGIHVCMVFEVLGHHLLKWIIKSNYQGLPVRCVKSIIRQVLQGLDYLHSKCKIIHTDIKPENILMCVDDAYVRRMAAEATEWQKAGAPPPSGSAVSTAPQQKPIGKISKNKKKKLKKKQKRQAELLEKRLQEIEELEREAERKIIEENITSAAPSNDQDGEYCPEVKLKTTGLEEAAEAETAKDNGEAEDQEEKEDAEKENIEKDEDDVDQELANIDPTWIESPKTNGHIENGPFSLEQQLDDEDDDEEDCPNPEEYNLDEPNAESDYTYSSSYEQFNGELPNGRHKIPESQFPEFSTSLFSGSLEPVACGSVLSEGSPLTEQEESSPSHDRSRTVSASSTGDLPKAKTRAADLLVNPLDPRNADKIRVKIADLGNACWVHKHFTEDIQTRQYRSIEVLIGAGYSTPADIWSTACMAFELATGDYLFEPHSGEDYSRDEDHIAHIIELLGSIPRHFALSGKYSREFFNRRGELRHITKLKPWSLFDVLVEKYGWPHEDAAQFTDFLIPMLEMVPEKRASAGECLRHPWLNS
Chain of Serine/threonine-protein kinase 17A (Homo sapiens) (Q9UEE5 whole entry): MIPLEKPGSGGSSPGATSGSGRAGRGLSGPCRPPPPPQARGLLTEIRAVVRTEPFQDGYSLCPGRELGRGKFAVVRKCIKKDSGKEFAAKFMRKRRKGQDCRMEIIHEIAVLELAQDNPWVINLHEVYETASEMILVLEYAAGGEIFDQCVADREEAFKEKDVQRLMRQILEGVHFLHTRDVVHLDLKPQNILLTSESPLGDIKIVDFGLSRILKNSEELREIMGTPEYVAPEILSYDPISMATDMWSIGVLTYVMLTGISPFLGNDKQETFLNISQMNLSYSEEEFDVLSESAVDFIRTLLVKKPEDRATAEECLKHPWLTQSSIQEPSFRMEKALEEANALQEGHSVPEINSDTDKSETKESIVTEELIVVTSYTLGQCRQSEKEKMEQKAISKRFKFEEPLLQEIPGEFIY
Chain of Dual specificity tyrosine-phosphorylation-regulated kinase 1B (Q9Y463 whole entry, looked up): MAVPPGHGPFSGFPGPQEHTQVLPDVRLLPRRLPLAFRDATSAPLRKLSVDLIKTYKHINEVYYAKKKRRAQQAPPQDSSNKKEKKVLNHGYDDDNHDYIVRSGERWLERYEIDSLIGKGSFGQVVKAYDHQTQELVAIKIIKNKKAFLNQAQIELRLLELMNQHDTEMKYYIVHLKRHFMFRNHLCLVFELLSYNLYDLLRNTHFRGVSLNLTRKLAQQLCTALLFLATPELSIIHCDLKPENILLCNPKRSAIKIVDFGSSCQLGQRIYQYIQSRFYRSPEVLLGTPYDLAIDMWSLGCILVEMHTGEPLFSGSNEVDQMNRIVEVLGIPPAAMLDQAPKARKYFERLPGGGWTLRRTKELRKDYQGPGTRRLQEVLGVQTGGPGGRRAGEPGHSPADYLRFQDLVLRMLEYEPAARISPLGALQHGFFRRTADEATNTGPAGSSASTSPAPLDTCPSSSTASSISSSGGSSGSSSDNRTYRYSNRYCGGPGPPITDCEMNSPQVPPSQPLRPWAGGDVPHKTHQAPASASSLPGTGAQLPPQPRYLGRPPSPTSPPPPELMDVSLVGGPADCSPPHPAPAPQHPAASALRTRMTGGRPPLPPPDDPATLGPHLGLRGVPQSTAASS
Chain of Serine/threonine-protein kinase haspin (Homo sapiens) (Q8TF76 whole entry): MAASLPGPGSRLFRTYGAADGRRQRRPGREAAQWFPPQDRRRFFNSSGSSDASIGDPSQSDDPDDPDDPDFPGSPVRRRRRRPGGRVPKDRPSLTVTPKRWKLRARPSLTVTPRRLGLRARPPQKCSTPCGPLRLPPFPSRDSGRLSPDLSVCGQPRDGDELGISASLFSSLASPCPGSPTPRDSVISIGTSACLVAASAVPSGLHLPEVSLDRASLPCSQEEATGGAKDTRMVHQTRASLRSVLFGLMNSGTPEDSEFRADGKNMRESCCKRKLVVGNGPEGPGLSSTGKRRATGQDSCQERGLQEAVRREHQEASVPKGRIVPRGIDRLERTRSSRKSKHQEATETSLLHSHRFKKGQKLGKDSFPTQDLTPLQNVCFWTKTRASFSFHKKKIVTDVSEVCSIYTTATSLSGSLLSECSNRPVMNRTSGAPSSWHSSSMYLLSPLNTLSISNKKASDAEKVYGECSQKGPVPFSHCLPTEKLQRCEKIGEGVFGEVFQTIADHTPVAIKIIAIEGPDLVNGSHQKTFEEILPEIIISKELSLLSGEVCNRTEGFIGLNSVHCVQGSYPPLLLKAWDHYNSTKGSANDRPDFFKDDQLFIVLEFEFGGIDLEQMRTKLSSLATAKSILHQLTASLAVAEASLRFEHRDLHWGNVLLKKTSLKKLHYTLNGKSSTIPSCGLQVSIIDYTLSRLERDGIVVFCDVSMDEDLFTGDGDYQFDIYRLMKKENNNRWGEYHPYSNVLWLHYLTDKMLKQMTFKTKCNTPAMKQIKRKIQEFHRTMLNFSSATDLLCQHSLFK

In the case of `COc1ccc2sc(C(=O)N3CCOCC3)cc2c1`, the inhibition in series [1] is 0%.
The same measure, in the same setting: in the case of `COc1ccc2sc(C(=O)NCc3cccnc3)cc2c1` it was 28.9%; in that of `COc1ccc2sc(C(=O)NCCN)cc2c1`, 7.7%.
Consider `COc1ccc2sc(C(=O)N[C@H](C)C(C)(C)C)cc2c1`, for which the inhibition in series [1] came out at 6%.
On the same count and under the same terms, in the case of `COc1ccc2sc(C(=O)N(C)CCn3ccnc3)cc2c1` it was 9.4%; in that of `COC(=O)[C@@H](NC(=O)c1cc2cc(OC)ccc2s1)C(C)C`, 18.8%; in that of `CCOC(=O)[C@H](C)NC(=O)c1cc2cc(OC)ccc2s1`, 0%.
Still for that read-out and setting: then `COc1ccc2sc(C(=O)NCc3ccccn3)cc2c1`, with 0%; and `COc1ccc2sc(C(=O)N(C)Cc3cccc(C)c3)cc2c1`, with 25.9%; and `COc1ccc2sc(C(=O)N3CCCCC3)cc2c1`, with 0%.
With `COc1ccc2sc(C(=O)N3CCN(C)CC3)cc2c1`, the inhibition in [1] came out at 0%.
In the case of `COc1ccc2sc(C(=O)N[C@H](C(=O)O)C(C)C)cc2c1`, the inhibition in series [1] was 0%.
As for `COC(=O)CNC(=O)c1cc2cc(OC)ccc2s1`, the inhibition in [1] amounted to 0%.
With `COc1ccc2sc(C(=O)N(C)Cc3ccccc3F)cc2c1`, in series [1], the inhibition stood at 43.2%.
`COc1ccc2sc(C(=O)N(C)Cc3ccccc3)cc2c1`: the half-inhibitory concentration (IC50) came to 0.52 µM in [2] and 0.045 µM in series [3]. Besides, the inhibition is 70.6% in series [1]; 58% in [5]; 12% in [6]; 81% in [7]; 73% in series [8]; 44% in series [9]. For the same molecule, the inhibition was 101% in series [10], 10% in series [11], 23% in [12] and 4% in series [13]. In addition, the inhibition at 1 µM in [4] came out at 54%. Also, the inhibition result in series [14], in [15] and in [16] was “inactive” each time. Moreover, the GI50 was 2.7 µM in the series on T-24; 24.2 µM with MDA-MB-231; 3.7 µM in the series on HepG2; 28.8 µM in the series on T47D; greater than 30 µM in the series with THP-1; greater than 30 µM in series [17]. Moreover, the LC50 in the series with PBL was greater than 30 µM.
On to `C=CCNC(=O)c1cc2cc(OC)ccc2s1`, for which the inhibition in [1] is 37%.
Regarding `COc1ccc2sc(C(=O)NCc3ncc[nH]3)cc2c1`, the inhibition in series [1] was 0%.
`COc1ccc2sc(C(=O)NCCO)cc2c1`: the inhibition in [1] was found to be 0%.
On the same count and under the same terms, in the case of `COc1ccc2sc(C(=O)N(C)Cc3ccccn3)cc2c1` it was 34.6%; in that of `COc1ccc2sc(C(=O)NCC(F)(F)F)cc2c1`, 39.8%.
As for `COc1ccc2sc(C(=O)NCc3ccc(F)cc3)cc2c1`, the inhibition in [1] worked out at 23.5%.
Same read-out and setting: in the case of `COc1ccc2sc(C(=O)NCc3ccccc3F)cc2c1` it was 23.2%.
Same read-out and setting: then `COc1ccc2sc(C(=O)NCCn3ccnc3)cc2c1`, with 0%.
Consider `COc1ccc2sc(C(=O)N(C)Cc3cccnc3)cc2c1`, for which the IC50 in series [3] worked out at 0.0816 µM. Moreover, the inhibition in series [1] was 51%. Further, the figures for the GI50 in the series on T-24, in the series on MDA-MB-231 and in the series on T47D were 12.5 µM, 25.7 µM and 25.4 µM, respectively.
Take `COc1ccc2sc(C(=O)Nc3ccccc3)cc2c1`: the inhibition in series [1] is 0.54%.
Consider `COc1ccc2sc(C(=O)N(C)Cc3ccc(F)cc3)cc2c1`, for which the inhibition in [1] came to 28.7%.
Take `COc1ccc2sc(C(=O)NCC(=O)O)cc2c1`: the inhibition in series [1] was determined as 0.5%.
Same read-out and setting: then `COc1ccc2sc(C(=O)N[C@@H](C)C(=O)O)cc2c1`, with 0%; and `COc1cccc(CNC(=O)c2cc3cc(OC)ccc3s2)c1`, with 13.4%.
As to `COc1cccc(CN(C)C(=O)c2cc3cc(OC)ccc3s2)c1`, the inhibition in [1] worked out at 31.6%.
Same read-out and setting: in the case of `COc1ccc2sc(C(=O)NC3CC3)cc2c1` it was 25%.
As for `COc1ccc2sc(C(=O)NCCc3ccccc3)cc2c1`, in series [3], the half-maximal inhibitory concentration (IC50) is 0.107 µM. The inhibition in series [1] was determined as 50.7%.
Consider `COc1ccc2sc(C(=O)Nc3nccs3)cc2c1`, for which, in series [1], the inhibition turned out to be 28.2%.
Take `COc1ccc2sc(C(=O)NCc3ccccc3)cc2c1`: in series [3], the concentration for half-maximal inhibition (IC50) came to 0.084 µM. Further, in [1], the inhibition was 59.4%.
On to `COc1ccc2sc(C(=O)N(C)CCc3ccccc3)cc2c1`, for which the inhibition in series [1] stood at 32.9%.
Same read-out and setting: then `COc1ccc2sc(C(=O)NCc3ccco3)cc2c1`, with 33.4%.
